Measured values taken from ChEMBL document CHEMBL4130443, “Targeting breast cancer stem cells by novel HDAC3-selective inhibitors” (Eur J Med Chem, 2017).

How the values were obtained:
MDA-MB-231 [1] = test: Inhibition of colony formation of human MDA-MB-231 cells incubated for 48 hrs by crystal violet staining based assay; details: MDA-MB-231, 48 h
MDA-MB-231 [2] = test: Cytotoxicity in human MDA-MB-231 cells assessed as reduction in cell viability incubated for 24 to 72 hrs by MTT assay; format: functional, cell-based
Outline: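 MDA-MB-231 seeded 5,000 cells/well with 10% FBS, left overnight, then exposed to agents in 5% FBS for 24, 48 and 72 h. MTT added for 1 h, dye dissolved in DMSO, absorbance at 560 nm. Viability given as percent of the matching vehicle-treated control. N = 6.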

[3] = target: Histone deacetylase 3/Nuclear receptor corepressor 2 (HDAC3/NCoR2) (Homo sapiens, UniProt O15379); test: Inhibition of human HDAC3/NCOR2 using p53 (379 to 382 residues) derived fluorogenic peptide RHKKAc; format: protein-complex assay
Histone deacetylase 3/Nuclear receptor corepressor 2 (HDAC3/NCoR2), sequence (O15379 whole entry, the tested form may be a part): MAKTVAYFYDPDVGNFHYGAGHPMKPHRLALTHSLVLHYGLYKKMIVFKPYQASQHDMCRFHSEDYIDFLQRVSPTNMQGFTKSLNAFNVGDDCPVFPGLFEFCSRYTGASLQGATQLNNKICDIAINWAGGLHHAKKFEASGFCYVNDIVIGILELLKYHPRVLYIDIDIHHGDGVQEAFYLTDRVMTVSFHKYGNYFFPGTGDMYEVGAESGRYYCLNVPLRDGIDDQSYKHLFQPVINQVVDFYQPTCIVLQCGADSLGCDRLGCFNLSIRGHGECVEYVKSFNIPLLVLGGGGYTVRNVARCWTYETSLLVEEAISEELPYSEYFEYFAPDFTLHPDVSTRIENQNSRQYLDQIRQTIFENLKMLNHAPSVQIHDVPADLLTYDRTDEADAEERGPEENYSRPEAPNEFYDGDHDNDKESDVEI
Histone deacetylase 3/Nuclear receptor corepressor 2 (HDAC3/NCoR2), sequence (Q9Y618 whole entry, further chain, the tested form may be a part): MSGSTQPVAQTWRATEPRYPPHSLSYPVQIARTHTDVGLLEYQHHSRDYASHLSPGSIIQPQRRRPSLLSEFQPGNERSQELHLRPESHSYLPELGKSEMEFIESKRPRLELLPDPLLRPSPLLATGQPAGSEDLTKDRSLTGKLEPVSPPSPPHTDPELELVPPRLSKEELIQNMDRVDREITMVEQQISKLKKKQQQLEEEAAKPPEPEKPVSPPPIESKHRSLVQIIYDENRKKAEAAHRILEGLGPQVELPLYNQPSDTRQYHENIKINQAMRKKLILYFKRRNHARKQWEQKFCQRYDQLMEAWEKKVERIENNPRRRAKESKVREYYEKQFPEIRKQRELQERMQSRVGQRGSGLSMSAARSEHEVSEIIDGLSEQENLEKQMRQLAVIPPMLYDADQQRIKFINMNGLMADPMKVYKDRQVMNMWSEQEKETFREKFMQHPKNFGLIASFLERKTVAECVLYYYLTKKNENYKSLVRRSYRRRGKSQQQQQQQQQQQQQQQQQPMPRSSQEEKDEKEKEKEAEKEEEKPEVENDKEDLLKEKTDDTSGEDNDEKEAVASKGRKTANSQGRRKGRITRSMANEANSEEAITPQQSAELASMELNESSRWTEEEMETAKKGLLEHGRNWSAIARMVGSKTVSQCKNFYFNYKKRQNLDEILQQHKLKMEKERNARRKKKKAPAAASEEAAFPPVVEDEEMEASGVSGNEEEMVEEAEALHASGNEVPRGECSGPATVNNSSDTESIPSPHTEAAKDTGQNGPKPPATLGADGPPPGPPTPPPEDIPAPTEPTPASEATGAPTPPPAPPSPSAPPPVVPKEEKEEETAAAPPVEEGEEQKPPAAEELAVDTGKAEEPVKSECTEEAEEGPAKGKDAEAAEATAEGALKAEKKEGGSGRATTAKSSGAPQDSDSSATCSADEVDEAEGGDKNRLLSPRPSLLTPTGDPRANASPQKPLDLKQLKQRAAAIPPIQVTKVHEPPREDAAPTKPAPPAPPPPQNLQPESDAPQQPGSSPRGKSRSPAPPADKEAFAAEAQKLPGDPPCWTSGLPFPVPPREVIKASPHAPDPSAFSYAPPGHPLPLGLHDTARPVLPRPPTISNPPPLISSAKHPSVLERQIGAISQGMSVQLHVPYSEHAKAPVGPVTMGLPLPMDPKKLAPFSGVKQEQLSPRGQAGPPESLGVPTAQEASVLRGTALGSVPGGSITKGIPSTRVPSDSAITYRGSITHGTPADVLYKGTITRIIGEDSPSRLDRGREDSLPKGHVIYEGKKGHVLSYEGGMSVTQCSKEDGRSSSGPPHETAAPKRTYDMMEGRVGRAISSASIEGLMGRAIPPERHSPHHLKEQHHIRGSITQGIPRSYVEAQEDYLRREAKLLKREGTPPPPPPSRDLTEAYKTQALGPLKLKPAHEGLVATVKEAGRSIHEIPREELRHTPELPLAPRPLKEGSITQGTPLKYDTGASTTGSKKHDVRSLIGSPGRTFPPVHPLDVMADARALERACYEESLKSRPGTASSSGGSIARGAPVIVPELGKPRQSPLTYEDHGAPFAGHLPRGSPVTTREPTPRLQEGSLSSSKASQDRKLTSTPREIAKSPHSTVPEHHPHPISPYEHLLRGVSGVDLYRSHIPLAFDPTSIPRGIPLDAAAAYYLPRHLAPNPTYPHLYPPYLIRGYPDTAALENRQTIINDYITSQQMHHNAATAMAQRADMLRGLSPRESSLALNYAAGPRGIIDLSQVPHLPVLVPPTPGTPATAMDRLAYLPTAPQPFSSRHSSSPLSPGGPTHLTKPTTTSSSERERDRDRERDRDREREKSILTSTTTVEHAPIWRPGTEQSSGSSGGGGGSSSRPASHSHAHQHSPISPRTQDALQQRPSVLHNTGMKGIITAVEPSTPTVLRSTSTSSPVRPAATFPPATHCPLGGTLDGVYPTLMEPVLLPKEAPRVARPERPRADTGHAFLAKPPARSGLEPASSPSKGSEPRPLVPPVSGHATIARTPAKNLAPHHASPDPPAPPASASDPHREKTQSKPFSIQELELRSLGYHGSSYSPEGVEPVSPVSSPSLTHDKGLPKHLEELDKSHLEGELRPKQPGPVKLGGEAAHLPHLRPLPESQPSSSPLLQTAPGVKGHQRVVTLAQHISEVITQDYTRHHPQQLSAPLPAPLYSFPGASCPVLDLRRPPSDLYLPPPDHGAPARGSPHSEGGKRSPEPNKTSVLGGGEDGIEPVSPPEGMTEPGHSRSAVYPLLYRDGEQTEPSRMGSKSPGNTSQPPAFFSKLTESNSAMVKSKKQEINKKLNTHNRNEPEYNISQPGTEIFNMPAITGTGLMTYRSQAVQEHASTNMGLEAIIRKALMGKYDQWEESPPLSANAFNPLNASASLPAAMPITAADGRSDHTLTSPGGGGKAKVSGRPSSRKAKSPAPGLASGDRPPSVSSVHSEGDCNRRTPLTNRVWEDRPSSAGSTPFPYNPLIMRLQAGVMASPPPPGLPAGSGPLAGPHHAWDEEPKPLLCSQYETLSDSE

[4] = target: T1, Histone deacetylase 8 (Homo sapiens) (UniProt Q9BY41); test: Inhibition of human HDAC8 at 1 uM using p53 (379 to 382 residues) derived fluorogenic peptide RHKAcKAc
T1 sequence (whole entry): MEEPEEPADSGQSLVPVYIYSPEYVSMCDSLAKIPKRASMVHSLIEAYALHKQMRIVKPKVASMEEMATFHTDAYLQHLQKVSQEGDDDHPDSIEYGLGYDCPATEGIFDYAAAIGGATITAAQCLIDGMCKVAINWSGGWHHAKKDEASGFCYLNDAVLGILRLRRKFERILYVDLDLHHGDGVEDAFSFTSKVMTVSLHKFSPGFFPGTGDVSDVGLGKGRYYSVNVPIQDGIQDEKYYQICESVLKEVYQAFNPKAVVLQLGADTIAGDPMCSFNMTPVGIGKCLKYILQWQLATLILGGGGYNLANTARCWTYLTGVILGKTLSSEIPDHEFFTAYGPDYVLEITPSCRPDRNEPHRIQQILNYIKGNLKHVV
Outline: (§1)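 Isoform profiling run by a commercial vendor with compounds at 1 µM. Values are percent inhibition, each the average of two determinations.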

[5] = target: Histone deacetylase 3 (Homo sapiens) (UniProt O15379); test: Inhibition of HDAC3 in human MDA-MB-231 cells assessed as reduction in Akt phosphorylation at 0.5 to 5 uM by immunoblotting; format: cell-based
Histone deacetylase 3 (Homo sapiens), sequence (O15379 whole entry): as the sequence (O15379 whole entry, the tested form may be a part) above
Outline: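 Monolayer cells treated in 5% FBS at graded concentrations. Lysed in SDS/EDTA/Tris pH 8.1 buffer, equal protein immunoblotted with primary antibodies 1:1000 overnight at 4°C. Detected by ECL for phospho-Akt, β-catenin and histone H3 pan/H3K9 acetylation.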

[6] = target: Histone deacetylase 5 (Homo sapiens) (UniProt Q9UQL6); test: Inhibition of human HDAC5 at 1 uM using Boc-Lys(trifluoroacetyl)-AMC substrate; outline: as §1
Histone deacetylase 5 (Homo sapiens), sequence (Q9UQL6 whole entry, the tested form may be a part): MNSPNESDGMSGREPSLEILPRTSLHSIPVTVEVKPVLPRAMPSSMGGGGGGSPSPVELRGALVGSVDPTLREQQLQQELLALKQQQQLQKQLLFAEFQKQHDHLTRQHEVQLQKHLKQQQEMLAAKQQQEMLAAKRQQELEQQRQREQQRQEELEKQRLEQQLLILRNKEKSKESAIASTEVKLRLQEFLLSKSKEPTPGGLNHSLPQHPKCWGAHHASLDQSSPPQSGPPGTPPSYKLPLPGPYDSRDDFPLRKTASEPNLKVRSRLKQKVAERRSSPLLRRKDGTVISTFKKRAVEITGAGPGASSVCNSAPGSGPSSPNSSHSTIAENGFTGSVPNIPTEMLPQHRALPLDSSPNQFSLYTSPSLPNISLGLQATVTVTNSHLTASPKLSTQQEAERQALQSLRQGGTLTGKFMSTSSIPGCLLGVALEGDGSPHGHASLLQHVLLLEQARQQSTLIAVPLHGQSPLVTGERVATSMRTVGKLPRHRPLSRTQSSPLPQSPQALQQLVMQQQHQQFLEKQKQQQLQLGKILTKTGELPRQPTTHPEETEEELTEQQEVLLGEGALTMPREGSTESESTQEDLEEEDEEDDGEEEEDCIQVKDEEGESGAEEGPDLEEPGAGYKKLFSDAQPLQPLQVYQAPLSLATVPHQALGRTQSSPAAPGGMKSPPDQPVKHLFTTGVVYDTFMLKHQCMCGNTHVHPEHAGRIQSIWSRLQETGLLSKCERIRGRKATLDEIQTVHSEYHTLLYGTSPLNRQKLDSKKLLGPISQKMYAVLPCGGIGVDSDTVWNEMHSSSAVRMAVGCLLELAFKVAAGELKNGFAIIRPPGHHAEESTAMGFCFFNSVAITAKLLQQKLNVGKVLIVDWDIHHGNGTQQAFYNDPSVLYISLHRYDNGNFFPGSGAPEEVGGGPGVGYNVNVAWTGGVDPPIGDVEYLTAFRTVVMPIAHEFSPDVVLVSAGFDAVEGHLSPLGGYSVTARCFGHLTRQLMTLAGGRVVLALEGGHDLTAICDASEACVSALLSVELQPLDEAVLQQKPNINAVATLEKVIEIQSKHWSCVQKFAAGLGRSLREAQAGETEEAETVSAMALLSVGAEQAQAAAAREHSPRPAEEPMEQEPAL

Histone deacetylase 2 = Histone deacetylase 2 (Homo sapiens, UniProt Q92769); test: Inhibition of human HDAC2 at 1 uM using p53 (379 to 382 residues) derived fluorogenic peptide RHKKAc; outline: as §1
Histone deacetylase 2, sequence (Q92769 whole entry, the tested form may be a part): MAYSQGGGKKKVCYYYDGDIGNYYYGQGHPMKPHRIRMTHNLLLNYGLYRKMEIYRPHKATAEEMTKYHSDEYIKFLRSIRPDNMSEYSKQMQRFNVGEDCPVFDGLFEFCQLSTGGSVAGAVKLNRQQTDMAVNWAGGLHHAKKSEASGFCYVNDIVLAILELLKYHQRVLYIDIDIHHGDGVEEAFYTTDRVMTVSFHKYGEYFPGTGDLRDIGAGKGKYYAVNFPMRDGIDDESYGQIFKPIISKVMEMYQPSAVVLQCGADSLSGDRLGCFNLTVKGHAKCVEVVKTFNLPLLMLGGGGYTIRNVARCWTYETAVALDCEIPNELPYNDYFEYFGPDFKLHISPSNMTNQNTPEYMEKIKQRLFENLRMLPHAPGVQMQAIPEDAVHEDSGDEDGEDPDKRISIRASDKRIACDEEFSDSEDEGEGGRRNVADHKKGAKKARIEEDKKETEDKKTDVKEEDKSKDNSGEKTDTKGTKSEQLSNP

`CC(C)(C(=O)Nc1ccc(C(=O)Nc2ccc(F)cc2N)cc1)c1ccccc1` was tested, and the IC50 (MDA-MB-231 [1]) was 500 to 1000 nM, the IC50 (MDA-MB-231 [2]) was no less than 10 µM and the IC50 [3] was 350 nM. For the same molecule, the inhibition [4] was 0%, the inhibition [5] was “Dose-dependent effect” and the inhibition [6] was 0%. The inhibition (Histone deacetylase 2) was 5%.
